ChEMBL document CHEMBL4033777, “Next-Generation Hypoxic Cell Radiosensitizers: Nitroimidazole Alkylsulfonamides” (J Med Chem, 2018)
In brackets after ≈: the same amount, converted by molar mass.

Experiments:
[1] = test system: HCT-116; experiment: (§1) Hypoxia radiosensitization activity in human HCT116 cells assessed as survival ratio by measuring ratio of cell survival with radiation in absence to presence of compound at 1.34 mM preincubated for 1 hr followed by 6 to 29 Gy irradiation measured after 10 days by methylene blue staining-based cell counting method; format: functional
[2] = test system: HCT-116; experiment: as §1, with “method relative to misonidazole” for “method”; format: functional
[3] = test system: HCT-116; experiment: Cytotoxicity against human HCT116 cells at anoxic IC50 incubated for 1 hr at 21 degC by clonogenic survival assay; settings: hct-116, 1 h
[4] = Solubility of the compound in alphaMEM containing 5% FCS and 1% DMSO by HPLC analysis; format: physicochemical
Summary of the method: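 Saturated drug solutions were incubated at 37 °C in αMEM with 5% FCS and 1% DMSO. Dissolved drug was quantified by HPLC.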

[5] = test system: HCT-116; experiment: Cytotoxicity against human HCT116 cells incubated for 4 hrs under anaerobic condition measured after 5 days by sulforhodamine B assay; format: functional, cell-based
Summary of the method: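 STR-authenticated, mycoplasma-free HCT116 cells in αMEM + 5% FCS were seeded at 700 cells/well and allowed 2 h to attach. Drug was added from DMSO stocks (<1% DMSO) in serial 3-fold dilutions for 4 h, oxic or anoxic (Pd-catalyst anaerobic chamber, medium pre-equilibrated ≥3 days). After washing, cells regrew for 5 days before SRB staining and IC50 determination.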

[6] = test system: HCT-116; experiment: Hypoxic cytotoxicity ratio of IC50 for human HCT116 cells under oxic condition to IC50 for human HCT116 cells under anoxic condition
Summary of the method: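 HCT116 cells, 700 per well and attached 2 h, got a 4 h exposure to 3-fold serial dilutions (<1% DMSO) under air or in a Pd-catalyst anaerobic chamber with pre-equilibrated medium. Cells were washed, regrown 5 days, and stained with sulforhodamine B to give IC50. HCR = oxic IC50 / anoxic IC50.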

[7] = test system: HCT-116; experiment: as §1, with “with 15 Gy” for “with”, “anoxic IC50” for “1.34 mM”, “15” for “6 to 29”; format: functional
Summary of the method: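 Anoxic HCT116 cells were seeded at 10^5/well and treated at the anoxic IC50 concentration for 1 h at room temperature. They were irradiated with 15 Gy (60Co, ~2 Gy/min) in a sealed steel box, then plated clonogenically. Colonies of >50 cells were counted […]. SR15 = survival with radiation / survival with drug + radiation.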

[8] = test system: HCT-116; experiment: (§2) Hypoxia radiosensitization activity in human HCT116 cells assessed as sensitizer enhancement ratio by measuring ratio of radiation dose for 1% survival in absence to presence of compound at 2.32 mM preincubated for 1 hr followed by irradiation measured after 10 days by methylene blue staining-based cell counting method; format: functional
[9] = test system: HCT-116; experiment: as §2, with “method relative to misonidazole” for “method”; format: functional
[10] = test system: HCT-116; experiment: as §1, with “2.32” for “1.34”; format: functional
[11] = test system: HCT-116; experiment: as §1, with “2.32” for “1.34”, “method relative to misonidazole” for “method”; format: functional
[12] = test system: HCT-116; experiment: as §1, with “0.52” for “1.34”; format: functional
[13] = test system: HCT-116; experiment: as §1, with “0.52” for “1.34”, “method relative to misonidazole” for “method”; format: functional
[14] = test system: HCT-116; experiment: Hypoxia radiosensitization activity in human HCT116 cells assessed as sensitizer enhancement ratio by measuring ratio of radiation dose for 1% survival in absence to presence of compound at 1 mM […] measured after 10 days by methylene blue staining-based cell counting method; format: functional
[15] = test system: HCT-116; experiment: as §2, with “1” for “2.32”, “method relative to misonidazole” for “method”; format: functional
[16] = test system: HCT-116; experiment: as §1, with “1” for “1.34”; format: functional
[17] = test system: HCT-116; experiment: as §1, with “1” for “1.34”, “method relative to misonidazole” for “method”; format: functional
[18] = test system: Mus musculus; experiment: Drug level in NIH-III mouse assessed as maximum achievable dose at 10 ml/kg, iv; format: ADME; settings: in vivo
Summary of the method: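 Non-tumor-bearing female NIH-III mice (~20 g) received freshly prepared solutions i.v. at 10 mL/kg in 0.9% saline with 1% DMSO, or saline with 2 molar equivalents NaHCO3 for phosphate prodrugs. MAD was the maximum dose that dissolved in the injection volume.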

[19] = test system: Plasma; experiment: Cmax in plasma of NIH-III mouse xenografted with human HCT116 cells at 2.20 mmol/kg, iv administered as single dose by HPLC analysis; format: ADME, organism-based; set-up: dose 2.2 mmol/kg, route intravenous; settings: in vivo
Summary of the method: (§3)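 Female NIH-III mice bearing subcutaneous HCT116 xenografts (10^6 cells inoculated). At ca. 300 mm3 tumor size, a single i.v. dose was given at the MAD or 75% of the MTD. Vehicle was 0.9% saline with 1% DMSO, or saline with 2 molar equivalents NaHCO3 for phosphate prodrugs. Plasma and tumor were sampled at multiple times by cardiac puncture and excision, assayed by HPLC, and analysed noncompartmentally.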

[20] = Tmax in plasma of NIH-III mouse xenografted with human HCT116 cells at 2.20 mmol/kg, iv administered as single dose by HPLC analysis; format: ADME, organism-based; settings: 2.2 mmol/kg
Summary of the method: (§4)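 Female NIH-III mice bearing subcutaneous HCT116 tumors (10^6 cells; ~300 mm3) got a single i.v. dose at the MAD or 75% of the MTD. Vehicle was saline with 1% DMSO, or saline with 2 equivalents of NaHCO3 for the phosphates. Plasma and tumor were sampled at multiple times by cardiac puncture and excision, drug was measured by HPLC, and Tmax came from noncompartmental analysis.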

[21] = Cmax in tumor of NIH-III mouse xenografted with human HCT116 cells at 2.20 mmol/kg, iv administered as single dose by HPLC analysis; format: ADME, organism-based, Neoplasm; set-up: dose 2.2 mmol/kg, route intravenous; settings: in vivo; summary of the method: as §3
[22] = Tmax in tumor of NIH-III mouse xenografted with human HCT116 cells at 2.20 mmol/kg, iv administered as single dose by HPLC analysis; format: ADME, organism-based, Neoplasm; settings: 2.2 mmol/kg; summary of the method: as §4
[23] = test system: HCT-116; experiment: In vivo hypoxia radiosensitization activity in human HCT116 cells xenografted in NIH-III mouse assessed as survival ratio by measuring ratio of cell survival with 12.5 Gy radiation in absence to presence of compound at 2.20 mmol/kg, iv pretreated as single dose for 10 mins followed by irradiation measured after 18 hrs by excision assay; format: functional
[24] = Electrophilicity of the compound in pH 7 phosphate buffer assessed as one-electron reduction potential
Summary of the method: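 The one-electron reduction potential was set by pulse radiolysis equilibria at pH 7.0 (2.5 mM phosphate), established within 20 µs against benzylviologen, methylviologen or triquat. ΔE came from equilibrium constants via the Nernst equation, at three concentration ratios and 22 ± 2 °C.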

[25] = test system: Mus musculus; experiment: Toxicity in NIH-III mouse xenografted with human HCT116 cells assessed as change in body weight with 12.5 Gy radiation at 2.20 mmol/kg, iv administered as single dose; settings: in vivo
[26] = test system: HCT-116; experiment: as §2, with “5” for “2.32”; format: functional
[27] = test system: HCT-116; experiment: as §2, with “5” for “2.32”, “method relative to misonidazole” for “method”; format: functional
[28] = test system: HCT-116; experiment: as §1, with “5” for “1.34”; format: functional
[29] = test system: HCT-116; experiment: as §1, with “5” for “1.34”, “method relative to misonidazole” for “method”; format: functional
[30] = test system: HCT-116; experiment: as §2, with “2.76” for “2.32”; format: functional
[31] = test system: HCT-116; experiment: as §2, with “2.76” for “2.32”, “method relative to misonidazole” for “method”; format: functional
[32] = test system: HCT-116; experiment: as §1, with “2.76” for “1.34”; format: functional
[33] = test system: HCT-116; experiment: as §1, with “2.76” for “1.34”, “method relative to misonidazole” for “method”; format: functional

Question: For `Cc1ncc([N+](=O)[O-])n1CCS(=O)(=O)NCCN1CCCCC1`, which Ratio [1] is on record?
Answer: 24

Question: What about the “fold change (FC)” value [2] of the same compound?
Answer: 2.36

Question: And the Activity [3]?
Answer: Non-Toxic

Question: With `O=[N+]([O-])c1cncn1CS(=O)(=O)NCCO` as the compound, how does the solubility [4] read?
Answer: 23.7 mM (≈ 5.93 mg/mL)

Question: And the IC50 [5]?
Answer: 2300 µM

Question: And the “Ratio IC50” value [6]?
Answer: 4

Question: What about the Ratio [7] of the same compound?
Answer: 181

Question: And the Ratio [8]?
Answer: 1.81

Question: What about the “fold change (FC)” value [9] of the same compound?
Answer: 1.28

Question: And the Ratio [10]?
Answer: 114

Question: What about the “fold change (FC)” value [11] of the same compound?
Answer: 14.8

Question: And the Activity [3]?
Answer: Non-Toxic

Question: With `COCCNS(=O)(=O)Cn1cnc([N+](=O)[O-])c1` as the compound, how does the Ratio [12] read?
Answer: 1.3

Question: What about the “fold change (FC)” value [13] of the same compound?
Answer: 0.44

Question: What about the Activity [3] of the same compound?
Answer: Non-Toxic

Question: Which results are given for `O=C(Cn1ccnc1[N+](=O)[O-])NCCO` [ETANIDAZOLE]?
Answer: solubility [4]: > 200 mM; IC50 [5]: 1000 µM; Ratio IC50 [6]: 19; Ratio [14]: 1.339; Ratio [7]: 7; fold change (FC) [15]: 0.95; Ratio [16]: 4.6; fold change (FC) [17]: 0.75; Drug uptake [18]: 2.2 mmol/kg; Cmax [19]: 3640 µM; Tmax [20]: 5 min; Cmax [21]: 800 µM; Tmax [22]: 5 min; Ratio [23]: 8; Activity [24]: -388 mV; Activity [3]: Non-Toxic; Activity [25]: Non-Toxic

Question: For `O=[N+]([O-])c1cncn1CCS(=O)(=O)NCCO`, which solubility [4] is on record?
Answer: 69.3 mM (≈ 18.3 mg/mL)

Question: What about the IC50 [5] of the same compound?
Answer: 5300 µM

Question: And the “Ratio IC50” value [6]?
Answer: 2

Question: And the Ratio [7]?
Answer: 282

Question: What about the Ratio [26] of the same compound?
Answer: 1.81

Question: And the “fold change (FC)” value [27]?
Answer: 1.23

Question: What about the Ratio [28] of the same compound?
Answer: 163

Question: What about the “fold change (FC)” value [29] of the same compound?
Answer: 12.1

Question: And the Activity [3]?
Answer: Non-Toxic

Question: With `Cc1ncc([N+](=O)[O-])n1CCS(=O)(=O)NCCCN1CCOCC1` as the compound, how does the solubility [4] read?
Answer: > 55.2 mM

Question: What about the IC50 [5] of the same compound?
Answer: 2800 µM

Question: And the “Ratio IC50” value [6]?
Answer: 0.8

Question: And the Ratio [7]?
Answer: 8

Question: And the Ratio [30]?
Answer: 1.68

Question: What about the “fold change (FC)” value [31] of the same compound?
Answer: 1.2

Question: What about the Ratio [32] of the same compound?
Answer: 28

Question: What about the “fold change (FC)” value [33] of the same compound?
Answer: 3.96

Question: What about the Activity [3] of the same compound?
Answer: Non-Toxic
